Laboratory results published in paper PMC11582619 (Communications Biology, 2024).
“Also recorded” adds a separate entry of the source.

Tests used:
HepG2 cells [1] = assay: ROS levels by flow cytometry in ethanol-treated HepG2 cells; type: cell-based, human; details: ethanol + compound
[2] = Plasma concentration of SSa, SSB1 and SGA after oral SSa; type: in vivo, mice; details: for course of plasma level after administration (in words): after oral SSa 50 mg/kg
Method in brief: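 Mice fasted 24 h, then given SSa 50 mg/kg by oral gavage. About 100 µL retro-orbital blood taken at 0, 0.5, 1, 2, 4, 6, 8, 10, 12 and 24 h; 9 mice per time point, three mice pooled per sample, n = 3. Plasma SSa, SSB1 and SGA measured by UHPLC-MS/MS against plasma-matrix calibration and QC standards. AUC by moment analysis with log-trapezoidal method.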

HepG2 cells [3] = assay: Oil Red O staining of ethanol-induced lipid storage in HepG2 cells; type: cell-based, human; details: compound 7.5 μmol/L
[4] = biological target: T1, Recombinant human SIRT1 protein (Homo sapiens, UniProt Q96EB6); assay: Microscale thermophoresis; type: binding; details: Kd between SIRT1 and compound (MST), recombinant human SIRT1, RED-NHS labelled
T1 sequence (Q96EB6 1-747): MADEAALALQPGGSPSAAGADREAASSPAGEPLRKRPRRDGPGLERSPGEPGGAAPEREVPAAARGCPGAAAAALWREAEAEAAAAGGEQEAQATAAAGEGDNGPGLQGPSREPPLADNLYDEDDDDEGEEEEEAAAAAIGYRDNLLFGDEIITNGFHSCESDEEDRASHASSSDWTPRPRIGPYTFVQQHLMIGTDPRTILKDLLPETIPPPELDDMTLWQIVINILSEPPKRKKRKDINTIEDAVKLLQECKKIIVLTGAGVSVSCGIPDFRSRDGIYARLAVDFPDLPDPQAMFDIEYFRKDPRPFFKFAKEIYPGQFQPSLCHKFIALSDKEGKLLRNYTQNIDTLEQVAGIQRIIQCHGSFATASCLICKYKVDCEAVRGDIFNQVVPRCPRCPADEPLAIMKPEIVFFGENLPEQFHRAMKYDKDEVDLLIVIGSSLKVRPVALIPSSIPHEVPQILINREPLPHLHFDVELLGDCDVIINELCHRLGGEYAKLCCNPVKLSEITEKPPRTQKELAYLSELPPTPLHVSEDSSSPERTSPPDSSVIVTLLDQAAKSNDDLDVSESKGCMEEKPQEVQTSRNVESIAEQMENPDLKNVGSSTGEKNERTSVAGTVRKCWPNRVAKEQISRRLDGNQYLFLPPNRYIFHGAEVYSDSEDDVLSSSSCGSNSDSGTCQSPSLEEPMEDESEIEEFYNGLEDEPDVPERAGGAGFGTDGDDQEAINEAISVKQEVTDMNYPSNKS
Method in brief: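 Recombinant human SIRT1 labelled with RED-NHS dye (30 min, room temperature, dark) and gel-filtered; pre-test checked labelling, adsorption and aggregation. Incubated 5 min at 24 °C before MST.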

SIRT1 [5] = assay: Hepatic SIRT1 protein over time after gavage with SSa solution; type: in vivo, mice; details: 0-12 h after gavage with SSa solution
[6] = test system: SIRT1, PGC-1α, PPAR-α, Deptor, mTOR, p-mTOR (liver); assay: Western blot of liver proteins, with or without hepatic SIRT1 knockdown; type: in vivo, C57BL/6J mice; details: ethanol-fed mice, oral SSa
[7] = test system: chronic-plus-binge ethanol-fed mice; assay: Chronic-plus-binge ethanol-fed; type: in vivo, C57BL/6J mice
[8] = test system: PGC-1α, PPAR-α, CPT-1α, ACC-1, SREBP-1C, FAS, SCD-1 (liver mRNA); type: in vivo, C57BL/6J mice; details: ethanol-fed mice, oral SSa
[9] = test system: liver, kidney, spleen, lung and heart; assay: Short-term toxicity of SSa, 14 days by gavage, HE staining of organs; type: in vivo; details: male C57BL/6J mice, SSa 15 mg/kg/daily
[10] = cited from earlier work
[11] = test system: chronic-plus-binge ethanol-fed mice with hepatic SIRT1 knockdown; assay: NIAAA model in mice with hepatic SIRT1 knockdown; type: in vivo, C57BL/6J mice
Method in brief: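 Hepatic SIRT1 knockdown in C57BL/6J mice by tail-vein AAV8-TBG-miR30 shRNA against mouse SIRT1, with ZsGreen tag (1 × 10^12 vg/mouse); AAV8-TBG-ZsGreen as control. Four weeks later: NIAAA chronic-plus-binge ethanol model with oral test compound once daily for 7 days. Knockdown checked by liver ZsGreen fluorescence and SIRT1 western blot. Body weight tracked, n = 6.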

[12] = test system: SIRT1, SREBP-1C, PPAR-α and their target genes (liver mRNA); assay: qRT-PCR of lipid metabolism genes and SIRT1 in liver of ALD mice; type: in vivo, C57BL/6J mice; details: ethanol-fed mice, oral SSa
Method in brief: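 NIAAA chronic-plus-binge model in C57BL/6J mice: 14-day 5% ethanol Lieber–DeCarli diet, oral SSa (5–15 mg/kg) daily for 7 days, ethanol binge on day 15, liver harvested 9 h later. Liver mRNA measured by SYBR Green qRT-PCR (25 nmol/L primers), β-actin reference, delta-delta Ct method. Protein by western blot: 20 µg per lane, 10% SDS-PAGE, ECL detection.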

SIRT1 [13] = assay: Immunostaining targeting SIRT1 in mouse liver; type: in vivo, C57BL/6J mice; details: ethanol-fed mice, oral SSa
Method in brief: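 Male C57BL/6J mice (8 weeks) on the NIAAA chronic-plus-binge model: 5 days of Lieber–DeCarli control liquid diet, then 5% (v/v) ethanol liquid diet for 14 days. Oral SSa 5, 10 or 15 mg/kg once daily for 7 days. Day-15 oral ethanol binge; harvest under isoflurane 9 h later. Livers fixed in 4% paraformaldehyde, 5 µm sections, SIRT1 immunofluorescence imaged confocally; n = 3.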

[14] = mice, after intragastric SSa 50 mg/kg

With `C[C@H]1O[C@@H](O[C@H]2CC[C@@]3(C)[C@@H](CC[C@]4(C)[C@@H]3C=CC3=C5CC(C)(C)CC[C@]5(CO)[C@@H](O)C[C@]34C)[C@]2(C)CO)[C@H](O)[C@@H](O[C@@H]2O[C@H](CO)[C@@H](O)[C@H](O)[C@H]2O)[C@H]1O` [SSB1, Saikosaponin B1] the “ethanol-induced ROS production” value (HepG2 cells [1]) was “had no effect on ROS”, the “maximal (peak) plasma concentration” value [2, 14] was 105.12 ng/mL and the “time of first detection in plasma” value [2, 14] was 0.5 h. For the same molecule, the “time of peak plasma concentration” value [2, 14] was 1 h, the “course of plasma level after administration (in words)” value (“course of plasma level” below) ([2]; mice) was “undetectable after 6 h of administration; also recorded: quickly metabolized after administration” and the “ethanol-induced lipid droplet accumulation (Oil red O)” value (HepG2 cells [3]) was “had no significant effect”.
In the case of `C[C@H]1O[C@@H](O[C@H]2CC[C@@]3(C)[C@@H](CC[C@]4(C)[C@@H]3C=C[C@]35OC[C@@]6(CCC(C)(C)C[C@H]63)[C@@H](O)C[C@]54C)[C@]2(C)CO)[C@H](O)[C@@H](O[C@@H]2O[C@H](CO)[C@@H](O)[C@H](O)[C@H]2O)[C@H]1O` [SSa, Saikosaponin A], the “ethanol-induced ROS production” value (HepG2 cells [1]) is reported as “significantly limited ethanol-induced ROS production”, the Kd [4] is reported as roughly 25.2 µM and the “hepatic SIRT1 protein abundance over time” value (SIRT1 [5]) is reported as “enhanced hepatic SIRT1 protein abundance at 4–12 h”. The “liver PGC-1α, PPAR-α and Deptor protein with SIRT1 deficiency” value [6] was “decreases the expression of PGC-1α, PPAR-α and Deptor induced by SSa treatment”, the “body weight and liver index” value ([7]; SSa 5, 10, 15 mg/kg oral) was “improved body weight and liver index in a dose-dependent manner” and the “NAD+/NADH ratio in liver homogenate” value ([7]; oral SSa) was “increased the NAD^+/NADH ratio”. The “TC and TG in liver homogenate” value ([7]; oral SSa) was “significantly reduced alcohol-induced TC and TG accumulation in the liver”, the “liver function and plasma TC, TG, γ-GT, De Ritis ratio” value ([7]; oral SSa) was “significantly ameliorated liver function and reduced the plasma TC, TG, γ-GT content and De Ritis ratio” and the “liver lipid deposition (Oil red O staining)” value ([7]; oral SSa) was “reduced alcohol-induced liver lipid deposition in a dose-dependent manner”. For the same molecule, the “liver pathology (HE staining)” value ([7]; oral SSa) was “improves liver pathological injury”, the “maximal (peak) plasma concentration” value [2, 14] was 63.31 ng/mL and the “course of plasma level” value ([2]; mice) was “almost completely metabolized after 2 h of administration”. The “course of plasma level” value ([2]; mice, listed as SSA) was “quickly metabolized after administration”, the Tmax ([2]; mouse, plasma, po, 50 mg/kg) was 30 min and the “liver PGC-1α, PPAR-α, CPT-1α mRNA with SIRT1 knockdown” value [8] was “inhibits the upregulation of PGC-1α, PPAR-α, CPT-1α induced by SSa”. The “liver mRNA of SREBP-1C, ACC1, FAS and SCD-1” value ([8]; reversed by SIRT1 knockdown) was “decreased the mRNA expression of SREBP-1C, ACC1, FAS and SCD-1”, the “short-term toxicity: pathological changes of liver, kidney, spleen, lung and heart (HE)” value [9] was “no significant pathological changes” and the “intestinal absorption after oral administration” value [10] was “poor absorbance in the intestine when administered orally”. The “toxicity under intravenous injection” value [10] was “marked hemolysis under intravenous injection”, the “body weight with hepatic SIRT1 knockdown” value ([11]; SSa administration for 7 days) was “had no effect on body weight” and the “NAD+/NADH with hepatic SIRT1 deficiency” value ([11]; ethanol-fed mice, oral SSa) was “the increase of NAD^+/NADH induced by SSa was also inhibited”. For the same molecule, the “hepatic pathology and lipid deposition with hepatic SIRT1 deficiency” value ([11]; ethanol-fed mice, oral SSa) was “prevents the SSa’s improvement in alcohol-induced hepatic pathology and lipid deposition”, the “liver function recovery with hepatic SIRT1 knockdown” value ([11]; ethanol-fed mice, oral SSa) was “mitigated SSa’s improvement in alcohol-induced liver function recovery” and the “ethanol-induced lipid droplet accumulation (Oil red O)” value (HepG2 cells [3]) was “significantly reduced the lipid droplet accumulation induced by ethanol”. The “liver mRNA of SREBP-1C and its target genes” value [12] was “decreased the elevation of SREBP-1C, ACC-1, FAS and SCD-1 induced by alcohol”, the “alcohol-induced decrease of SIRT1 expression in the liver” value ([12]; mRNA and protein (Fig. 2I, J)) was “can reverse this phenomenon” and the “SIRT1 entry into the nucleus (liver immunofluorescence)” value (SIRT1 [13]) was “promoted SIRT1 entry into the nucleus”.
